Reference: ChEMBL document CHEMBL1687687, “Identification of a New Series of STAT3 Inhibitors by Virtual Screening” (ACS Med Chem Lett, 2010)
Calls of active or inactive are those of the source. The calls are words filed in the database; no cut-off is given here.

Experiments:
[1] = molecular target: T1, Signal transducer and activator of transcription 3 (Homo sapiens, UniProt P40763); assay: Inhibition of STAT3 transcriptional activity in human HeLa cells by luciferase reporter gene assay; format: cell-based
Method in brief: (§1)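 STAT3-dependent luciferase reporter gene assay in HeLa cells. Activity is reported as percent inhibition at a single 100 μM concentration, or as an IC50.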

[2] = molecular target: T1, Signal transducer and activator of transcription 3; assay: Inhibition of STAT3 transcriptional activity in human HeLa cells at 100 uM by luciferase reporter gene assay; format: cell-based; method in brief: as §1
[3] = molecular target: T1, Signal transducer and activator of transcription 3; assay: Inhibition of STAT3 dimerization transfected in HEK293 cells at 100 uM after 24 hrs followed by 1 hr stimulation with 50 ng/ml IL-6 by FRET assay; format: cell-based; conditions: 10 uM, in the assay text read “at 10 uM” for “at 100 uM”
Method in brief: (§2)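 Cell-based FRET dimerization read-out in HEK293 cells co-expressing STAT3-CFP and STAT3-YFP. Cells were pretreated with compound before IL-6 stimulation, and the FRET signal from the STAT3–STAT3 interaction was measured. Values are given as percent inhibition of the signal.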

[4] = molecular target: T1, Signal transducer and activator of transcription 3; assay: Inhibition of STAT3 dimerization transfected in HEK293 cells at 50 uM after 24 hrs followed by 1 hr stimulation with 50 ng/ml IL-6 by FRET assay; format: cell-based; method in brief: as §2
[5] = molecular target: T1, Signal transducer and activator of transcription 3; assay: Inhibition of STAT3 in human MDA-MB-468 cells assessed as reduction in c-myc expression at 10 uM by Western blotting; format: cell-based
Method in brief: (§3)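 MDA-MB-468 breast cancer cells were treated with compound at a series of concentrations. Cell lysates were analysed by Western blotting for c-myc, cyclin D1 and survivin, with STAT3 Tyr705 phosphorylation probed alongside.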

[6] = molecular target: T2, Signal transducer and activator of transcription 5B (Homo sapiens) (UniProt P51692); assay: Inhibition of STAT5b DNA binding activity in IL-6 stimulated human MDA-MB-468 cells at 50 uM by transcription factor ELISA; format: cell-based
T2 sequence (whole entry): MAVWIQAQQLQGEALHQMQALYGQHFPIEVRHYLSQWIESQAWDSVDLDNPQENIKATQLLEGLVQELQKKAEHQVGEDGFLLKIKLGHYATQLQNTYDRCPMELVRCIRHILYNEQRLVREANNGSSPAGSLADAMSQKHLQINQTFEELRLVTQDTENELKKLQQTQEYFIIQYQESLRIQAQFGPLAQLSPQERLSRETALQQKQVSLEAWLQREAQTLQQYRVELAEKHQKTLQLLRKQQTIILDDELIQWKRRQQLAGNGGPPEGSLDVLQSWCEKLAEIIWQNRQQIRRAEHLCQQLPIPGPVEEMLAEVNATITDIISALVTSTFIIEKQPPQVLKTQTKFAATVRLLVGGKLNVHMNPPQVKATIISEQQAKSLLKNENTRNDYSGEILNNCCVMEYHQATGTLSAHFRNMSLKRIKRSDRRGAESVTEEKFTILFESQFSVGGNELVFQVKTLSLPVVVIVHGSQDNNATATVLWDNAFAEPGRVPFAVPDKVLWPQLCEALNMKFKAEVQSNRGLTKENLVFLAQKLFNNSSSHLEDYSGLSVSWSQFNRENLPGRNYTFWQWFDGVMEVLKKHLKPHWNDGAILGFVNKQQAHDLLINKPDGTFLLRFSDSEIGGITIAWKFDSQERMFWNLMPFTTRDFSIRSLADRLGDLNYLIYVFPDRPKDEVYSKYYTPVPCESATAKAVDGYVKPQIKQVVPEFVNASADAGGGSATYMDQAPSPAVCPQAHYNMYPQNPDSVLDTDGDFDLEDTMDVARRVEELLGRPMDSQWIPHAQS

MDA-MB-453 = assay: Induction of apoptosis in human MDA-MB-453 cells assessed as increase in caspase3/7 activity at 1-100 uM by fluorescence assay; format: functional, cell-based
SCC-3 = assay: Antitumor activity against human SCC-3 cells xenografted in BALB/cA-v/v nude mouse assessed as decrease in tumor volume at 160 mg/kg, po QD for 4 days measured on 4th day relative to control; format: functional; parameters: scale not given: the % may be the effect or the level left
Method in brief: (§4)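 Human SCC-3 lymphoma cells implanted subcutaneously in nude mice. Compound given by oral gavage at 160 mg/kg once daily for 4 days. Tumour growth was assessed on day 4 against untreated controls, with significance taken at p < 0.05. Body weight and signs of toxicity were monitored over the same period.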

[7] = molecular target: T1, Signal transducer and activator of transcription 3; assay: Inhibition of STAT3 in human MDA-MB-468 cells assessed as reduction in cyclin D1 expression at 50 uM by Western blotting; format: cell-based; method in brief: as §3
MDA-MB-468 = assay: Induction of apoptosis in human MDA-MB-468 cells assessed as increase in caspase3/7 activity at 1-100 uM by fluorescence assay; format: functional, cell-based
[8] = molecular target: T3, Signal transducer and activator of transcription 1-alpha/beta (Homo sapiens) (UniProt P42224); assay: Inhibition of STAT1 DNA binding activity in IL-6 stimulated human MDA-MB-468 cells at 50 uM by transcription factor ELISA; format: cell-based
T3 sequence (whole entry): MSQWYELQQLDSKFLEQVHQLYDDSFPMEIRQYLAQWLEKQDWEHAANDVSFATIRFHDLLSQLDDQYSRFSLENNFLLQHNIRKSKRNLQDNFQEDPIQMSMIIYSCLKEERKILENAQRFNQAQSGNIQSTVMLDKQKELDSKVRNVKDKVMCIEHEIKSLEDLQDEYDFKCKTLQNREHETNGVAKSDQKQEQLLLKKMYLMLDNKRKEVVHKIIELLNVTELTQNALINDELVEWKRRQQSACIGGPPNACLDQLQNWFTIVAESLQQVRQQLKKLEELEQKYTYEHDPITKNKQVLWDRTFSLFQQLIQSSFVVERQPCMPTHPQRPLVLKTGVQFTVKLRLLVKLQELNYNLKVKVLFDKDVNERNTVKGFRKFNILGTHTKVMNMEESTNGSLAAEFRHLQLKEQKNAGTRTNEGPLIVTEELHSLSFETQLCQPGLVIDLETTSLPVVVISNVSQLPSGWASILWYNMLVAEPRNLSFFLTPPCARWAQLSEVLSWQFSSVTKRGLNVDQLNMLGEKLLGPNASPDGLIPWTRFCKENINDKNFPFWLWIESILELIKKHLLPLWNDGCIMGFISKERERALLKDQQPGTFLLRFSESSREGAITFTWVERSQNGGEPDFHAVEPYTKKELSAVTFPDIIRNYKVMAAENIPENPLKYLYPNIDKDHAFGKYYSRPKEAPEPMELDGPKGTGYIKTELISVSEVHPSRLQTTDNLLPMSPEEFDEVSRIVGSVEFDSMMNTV

[9] = molecular target: T1, Signal transducer and activator of transcription 3; assay: Inhibition of STAT3 in human MDA-MB-468 cells assessed as reduction in survivin expression at 50 uM by Western blotting; format: cell-based; method in brief: as §3
[10] = Plasma concentration in CD1(ICR) mouse at 160 mg/kg, po after 8 hrs by LC-MS analysis; format: ADME, organism-based; parameters: dose 160 mg/kg, route oral
Mus musculus [11] = species on record: Mus musculus; assay: Toxicity in BALB/cA-v/v nude mouse assessed as mortality; format: organism-based; conditions: in vivo
[12] = molecular target: T1, Signal transducer and activator of transcription 3; assay: Inhibition of STAT3 in IL-6 stimulated human MDA-MB-468 cells assessed as reduction in amplification of c-myc promoter by CHIP assay; format: cell-based
Method in brief: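 Chromatin immunoprecipitation in compound-treated MDA-MB-468 breast cancer cells. STAT3 occupancy of the c-myc promoter was judged by amplification of the c-myc promoter from the immunoprecipitate.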

[13] = molecular target: T1, Signal transducer and activator of transcription 3; assay: Inhibition of STAT3 in human MDA-MB-468 cells assessed as reduction in c-myc expression at 50 uM by Western blotting; format: cell-based; method in brief: as §3
[14] = molecular target: T4, Signal transducer and activator of transcription 5A (Homo sapiens) (UniProt P42229); assay: Inhibition of STAT5a DNA binding activity in IL-6 stimulated human MDA-MB-468 cells at 50 uM by transcription factor ELISA; format: cell-based
T4 sequence (whole entry): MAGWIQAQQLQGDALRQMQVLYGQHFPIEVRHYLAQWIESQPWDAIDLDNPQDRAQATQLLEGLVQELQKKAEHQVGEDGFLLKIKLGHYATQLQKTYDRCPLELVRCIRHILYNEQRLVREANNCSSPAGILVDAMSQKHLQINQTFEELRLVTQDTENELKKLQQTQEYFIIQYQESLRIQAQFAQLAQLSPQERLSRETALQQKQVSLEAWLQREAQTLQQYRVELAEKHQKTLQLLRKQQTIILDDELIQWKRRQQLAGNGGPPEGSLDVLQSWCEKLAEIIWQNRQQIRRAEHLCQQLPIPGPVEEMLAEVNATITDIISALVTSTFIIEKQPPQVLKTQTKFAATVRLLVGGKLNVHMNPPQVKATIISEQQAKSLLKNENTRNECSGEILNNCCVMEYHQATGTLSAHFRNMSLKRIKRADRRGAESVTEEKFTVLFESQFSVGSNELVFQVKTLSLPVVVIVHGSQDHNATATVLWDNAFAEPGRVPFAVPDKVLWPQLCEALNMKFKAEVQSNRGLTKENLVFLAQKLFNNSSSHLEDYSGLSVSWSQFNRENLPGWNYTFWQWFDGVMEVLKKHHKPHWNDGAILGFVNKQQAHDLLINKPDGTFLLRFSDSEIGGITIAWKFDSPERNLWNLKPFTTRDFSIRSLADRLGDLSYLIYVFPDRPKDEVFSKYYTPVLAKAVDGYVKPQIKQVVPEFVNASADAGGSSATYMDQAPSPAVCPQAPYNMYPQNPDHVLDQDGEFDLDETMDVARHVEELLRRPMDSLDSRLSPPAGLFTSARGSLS

[15] = molecular target: T1, Signal transducer and activator of transcription 3; assay: Inhibition of STAT3 DNA binding activity in IL-6 stimulated human MDA-MB-468 cells at 50 uM by transcription factor ELISA; format: cell-based
[16] = molecular target: T1, Signal transducer and activator of transcription 3; assay: Inhibition of STAT3 in human MDA-MB-468 cells assessed as reduction in survivin expression at 10 uM by Western blotting; format: cell-based; method in brief: as §3
Mus musculus [17] = species on record: Mus musculus; assay: Toxicity in BALB/cA-v/v nude mouse assessed as increase in body weight relative to control; format: organism-based; conditions: in vivo; method in brief: as §4
[18] = molecular target: T1, Signal transducer and activator of transcription 3; assay: Inhibition of STAT3 in human MDA-MB-468 cells assessed as reduction in cyclin D1 expression at 10 uM by Western blotting; format: cell-based; method in brief: as §3
[19] = molecular target: T1, Signal transducer and activator of transcription 3; assay: Inhibition of STAT3 in human MDA-MB-468 cells assessed as reduction in survivin expression at 20 uM by Western blotting; format: cell-based; method in brief: as §3
[20] = molecular target: T1, Signal transducer and activator of transcription 3; assay: Inhibition of STAT3 in human MDA-MB-468 cells assessed as reduction in c-myc expression at 20 uM by Western blotting; format: cell-based; method in brief: as §3
[21] = molecular target: T1, Signal transducer and activator of transcription 3; assay: Inhibition of STAT3 in human MDA-MB-468 cells assessed as reduction in cyclin D1 expression at 20 uM by Western blotting; format: cell-based; method in brief: as §3

T1 sequence (P40763 whole entry): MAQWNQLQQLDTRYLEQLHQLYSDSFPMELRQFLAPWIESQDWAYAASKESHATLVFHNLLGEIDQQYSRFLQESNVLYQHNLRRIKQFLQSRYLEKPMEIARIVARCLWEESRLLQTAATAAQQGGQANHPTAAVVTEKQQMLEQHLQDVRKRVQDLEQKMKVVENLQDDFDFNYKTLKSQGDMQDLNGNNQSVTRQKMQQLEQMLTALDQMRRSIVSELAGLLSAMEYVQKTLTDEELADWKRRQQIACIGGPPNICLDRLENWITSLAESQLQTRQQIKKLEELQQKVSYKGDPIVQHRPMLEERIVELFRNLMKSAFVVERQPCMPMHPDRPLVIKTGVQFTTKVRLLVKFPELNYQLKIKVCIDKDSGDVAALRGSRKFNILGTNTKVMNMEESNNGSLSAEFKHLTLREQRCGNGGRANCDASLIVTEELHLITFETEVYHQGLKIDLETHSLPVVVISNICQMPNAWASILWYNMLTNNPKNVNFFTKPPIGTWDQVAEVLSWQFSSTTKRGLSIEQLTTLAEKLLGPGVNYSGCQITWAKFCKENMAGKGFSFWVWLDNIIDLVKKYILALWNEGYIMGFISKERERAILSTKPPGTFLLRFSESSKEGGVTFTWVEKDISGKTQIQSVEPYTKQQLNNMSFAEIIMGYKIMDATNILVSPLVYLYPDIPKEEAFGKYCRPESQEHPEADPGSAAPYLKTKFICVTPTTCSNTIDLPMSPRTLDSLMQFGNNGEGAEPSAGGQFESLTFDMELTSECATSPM

SMILES	IC50 [1] [µM]	inhibition [2] [%]	inhibition [3] [%]	inhibition [4] [%]	further results
O=C(Nc1nnc(-c2ccc(Cl)cc2)o1)c1cc(-c2ccccc2)nc2ccccc12	61	115			
O=C(Nc1nnc(-c2ccco2)o1)c1cc(-c2cccnc2)nc2ccccc12		12			
O=C(Nc1nnc(-c2ccco2)o1)c1cc(-c2ccccn2)nc2ccccc12		5			
CCOC(=O)c1nnc(NC(=O)c2cc(-c3ccccc3)nc3ccccc23)o1		38			
O=C(Nc1nnc(-c2ccccc2)o1)c1cc(-c2ccccc2)nc2ccccc12	66	105	43	60	
O=C(Nc1nnc(-c2ccco2)o1)c1cc(-c2ccccc2)nc2ccccc12	74	99	9	62	inhibition [5]: Active; inhibition [6]: inactive; Activity (MDA-MB-453): inactive; Activity (SCC-3): 40%; inhibition [7]: Active; Activity (MDA-MB-468): Active; inhibition [8]: inactive; inhibition [9]: Active; concentration at 8 h [10]: > 260 µM; Activity (Mus musculus [11]): Non-toxic; inhibition [12]: Active; inhibition [13]: Active; inhibition [14]: inactive; inhibition [15]: Active; inhibition [16]: Active; Activity (Mus musculus [17]): Non-toxic; inhibition [18]: Active; inhibition [19]: Active; inhibition [20]: Active; inhibition [21]: Active
Cc1nnc(NC(=O)c2cc(-c3ccccc3)nc3ccccc23)o1		14			
O=C(Nc1nnc(-c2cccs2)o1)c1cc(-c2ccccc2)nc2ccccc12	75	86	36	56	
O=C(Nc1nnc(-c2ccco2)o1)c1cc(-c2cccc3ccccc23)nc2ccccc12	55	121	14	70	
O=C(Nc1nnc(-c2ccoc2)o1)c1cc(-c2ccccc2)nc2ccccc12	72	103	8	55	
O=C(Nc1nnc(-c2ccco2)o1)c1ccnc2ccccc12		-5	-2	-4	
O=C(Nc1nnc(-c2ccco2)o1)c1cc(Cl)nc2ccccc12		43			
O=C(Nc1nnc(-c2ccco2)s1)c1cc(-c2ccccc2)nc2ccccc12		26			
CCc1nnc(NC(=O)c2cc(-c3ccccc3)nc3ccccc23)o1		33			
O=C(Nc1nnc(-c2ccco2)o1)c1cc(-c2cccs2)nc2ccccc12	63	91	18	56	
O=C(Nc1nnc(-c2ccco2)o1)c1cc(-c2ccco2)nc2ccccc12	66	129			
O=C(Nc1nnc(-c2ccco2)o1)c1cc(N2CCCCC2)nc2ccccc12		-7			
O=C(Nc1nnc(Cc2ccccc2)o1)c1cc(-c2ccccc2)nc2ccccc12	75	82	25	61	
O=C(Nc1nnc(-c2ccccc2Cl)o1)c1cc(-c2ccccc2)nc2ccccc12		5			
